# Reference: ChEMBL document CHEMBL5058577, “EUbOPEN Chemogenomics Library 2 (Multiplex)” (2022)
# System: Fibroblast
# Assay: Multiplex assay against human fibroblast
# Format: toxicity, cell-based
# Procedure, shortened: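 Hoechst33342, BioTracker Green Microtubule Cytoskeleton Dye, MitoTracker Red and Annexin V Alexa Fluor 680 were added to live cells at seeding, and imaging on a CQ1 microscope at 37°C and 5% CO2 followed compound addition. Gating by CellPathfinder machine learning separated cells into Hoechst high-intensity objects or normal cells, then normal cells into healthy, pyknosed or fragmented nuclei, then pyknosed cells into mitotic or apoptotic. Per cents of healthy-nucleus cells are reported for the tubulin, mitochondrial-mass and membrane-permeability phenotypes.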
# [1] = 12 h, 1 µM, compound concentration 1 uM, replicate 1
# [2] = 12 h, 1 µM, compound concentration 1 uM, replicate 2
# [3] = 12 h, 10 µM, compound concentration 10 uM, replicate 1
# [4] = 12 h, 10 µM, compound concentration 10 uM, replicate 2
# [5] = 24 h, 1 µM, compound concentration 1 uM, replicate 1
# [6] = 24 h, 1 µM, compound concentration 1 uM, replicate 2
# [7] = 24 h, 10 µM, compound concentration 10 uM, replicate 1
# [8] = 24 h, 10 µM, compound concentration 10 uM, replicate 2
# [9] = 48 h, 1 µM, compound concentration 1 uM, replicate 1
# [10] = 48 h, 1 µM, compound concentration 1 uM, replicate 2
# [11] = 48 h, 10 µM, compound concentration 10 uM, replicate 1
# [12] = 48 h, 10 µM, compound concentration 10 uM, replicate 2
compound,measurement,setting,value
CNC[C@H](O)c1ccc(O)c(O)c1 [EPINEPHRINE],Population Apoptotic (%),[1],36%
same,Population Fragmented Nuclei (%),[1],17%
same,Population Healthy Nuclei (%),[1],66%
same,Population Hoechst High Intensity Objects (%),[1],1%
same,Population Membrane Permeable-Phenotype (%),[1],1%
same,Population Mitochondria Different-Phenotype (%),[1],3%
same,Population Mitotic Cells (%),[1],63%
same,Population Normal (%),[1],98%
same,Population Pyknosed Nuclei (%),[1],16%
same,Population Tubulin-Different-Phenotype (%),[1],15%
same,Population Apoptotic (%),[2],40%
same,Population Fragmented Nuclei (%),[2],38%
same,Population Healthy Nuclei (%),[2],44%
same,Population Membrane Permeable-Phenotype (%),[2],13%
same,Population Mitochondria Different-Phenotype (%),[2],7%
same,Population Mitotic Cells (%),[2],60%
same,Population Pyknosed Nuclei (%),[2],17%
same,Population Tubulin-Different-Phenotype (%),[2],42%
same,Population Apoptotic (%),[3],40%
same,Population Fragmented Nuclei (%),[3],18%
same,Population Healthy Nuclei (%),[3],61%
same,Population Hoechst High Intensity Objects (%),[3],3%
same,Population Membrane Permeable-Phenotype (%),[3],1%
same,Population Mitochondria Different-Phenotype (%),[3],6%
same,Population Mitotic Cells (%),[3],60%
same,Population Normal (%),[3],96%
same,Population Pyknosed Nuclei (%),[3],20%
same,Population Tubulin-Different-Phenotype (%),[3],23%
same,Population Apoptotic (%),[4],32%
same,Population Fragmented Nuclei (%),[4],39%
same,Population Healthy Nuclei (%),[4],37%
same,Population Hoechst High Intensity Objects (%),[4],7%
same,Population Membrane Permeable-Phenotype (%),[4],12%
same,Population Mitochondria Different-Phenotype (%),[4],8%
same,Population Mitotic Cells (%),[4],67%
same,Population Normal (%),[4],92%
same,Population Pyknosed Nuclei (%),[4],23%
same,Population Tubulin-Different-Phenotype (%),[4],55%
same,Population Apoptotic (%),[5],54%
same,Population Fragmented Nuclei (%),[5],12%
same,Population Healthy Nuclei (%),[5],70%
same,Population Hoechst High Intensity Objects (%),[5],0%
same,Population Membrane Permeable-Phenotype (%),[5],0%
same,Population Mitochondria Different-Phenotype (%),[5],3%
same,Population Mitotic Cells (%),[5],45%
same,Population Normal (%),[5],99%
same,Population Pyknosed Nuclei (%),[5],16%
same,Population Tubulin-Different-Phenotype (%),[5],11%
same,Population Apoptotic (%),[6],23%
same,Population Fragmented Nuclei (%),[6],38%
same,Population Healthy Nuclei (%),[6],47%
same,Population Hoechst High Intensity Objects (%),[6],3%
same,Population Membrane Permeable-Phenotype (%),[6],12%
same,Population Mitochondria Different-Phenotype (%),[6],6%
same,Population Mitotic Cells (%),[6],76%
same,Population Normal (%),[6],96%
same,Population Pyknosed Nuclei (%),[6],14%
same,Population Tubulin-Different-Phenotype (%),[6],32%
same,Population Apoptotic (%),[7],65%
same,Population Fragmented Nuclei (%),[7],16%
same,Population Healthy Nuclei (%),[7],60%
same,Population Hoechst High Intensity Objects (%),[7],3%
same,Population Membrane Permeable-Phenotype (%),[7],0%
same,Population Mitochondria Different-Phenotype (%),[7],5%
same,Population Mitotic Cells (%),[7],34%
same,Population Normal (%),[7],96%
same,Population Pyknosed Nuclei (%),[7],23%
same,Population Tubulin-Different-Phenotype (%),[7],21%
same,Population Apoptotic (%),[8],38%
same,Population Fragmented Nuclei (%),[8],39%
same,Population Healthy Nuclei (%),[8],44%
same,Population Membrane Permeable-Phenotype (%),[8],12%
same,Population Mitochondria Different-Phenotype (%),[8],4%
same,Population Mitotic Cells (%),[8],61%
same,Population Pyknosed Nuclei (%),[8],15%
same,Population Tubulin-Different-Phenotype (%),[8],51%
same,Population Apoptotic (%),[9],50%
same,Population Fragmented Nuclei (%),[9],17%
same,Population Healthy Nuclei (%),[9],67%
same,Population Hoechst High Intensity Objects (%),[9],1%
same,Population Membrane Permeable-Phenotype (%),[9],0%
same,Population Mitochondria Different-Phenotype (%),[9],6%
same,Population Mitotic Cells (%),[9],50%
same,Population Normal (%),[9],98%
same,Population Pyknosed Nuclei (%),[9],15%
same,Population Tubulin-Different-Phenotype (%),[9],23%
same,Population Apoptotic (%),[10],38%
same,Population Fragmented Nuclei (%),[10],41%
same,Population Healthy Nuclei (%),[10],48%
same,Population Membrane Permeable-Phenotype (%),[10],6%
same,Population Mitochondria Different-Phenotype (%),[10],5%
same,Population Mitotic Cells (%),[10],61%
same,Population Pyknosed Nuclei (%),[10],10%
same,Population Tubulin-Different-Phenotype (%),[10],45%
same,Population Apoptotic (%),[11],77%
same,Population Fragmented Nuclei (%),[11],20%
same,Population Healthy Nuclei (%),[11],65%
same,Population Hoechst High Intensity Objects (%),[11],2%
same,Population Membrane Permeable-Phenotype (%),[11],2%
same,Population Mitochondria Different-Phenotype (%),[11],4%
same,Population Mitotic Cells (%),[11],22%
same,Population Normal (%),[11],97%
same,Population Pyknosed Nuclei (%),[11],13%
same,Population Tubulin-Different-Phenotype (%),[11],32%
same,Population Apoptotic (%),[12],37%
same,Population Fragmented Nuclei (%),[12],50%
same,Population Healthy Nuclei (%),[12],44%
same,Population Hoechst High Intensity Objects (%),[12],3%
same,Population Membrane Permeable-Phenotype (%),[12],6%
same,Population Mitochondria Different-Phenotype (%),[12],3%
same,Population Mitotic Cells (%),[12],62%
same,Population Normal (%),[12],96%
same,Population Pyknosed Nuclei (%),[12],5%
same,Population Tubulin-Different-Phenotype (%),[12],46%
O=C(O)c1cc2ccccc2c(Cc2c(O)c(C(=O)O)cc3ccccc23)c1O [PAMOIC ACID],Population Apoptotic (%),[1],54%
same,Population Fragmented Nuclei (%),[1],10%
same,Population Healthy Nuclei (%),[1],81%
same,Population Hoechst High Intensity Objects (%),[1],2%
same,Population Membrane Permeable-Phenotype (%),[1],0%
same,Population Mitochondria Different-Phenotype (%),[1],2%
same,Population Mitotic Cells (%),[1],45%
same,Population Normal (%),[1],97%
same,Population Pyknosed Nuclei (%),[1],7%
same,Population Tubulin-Different-Phenotype (%),[1],20%
same,Total Cell Count,[1],147
same,Population Apoptotic (%),[2],32%
same,Population Fragmented Nuclei (%),[2],23%
same,Population Healthy Nuclei (%),[2],56%
same,Population Hoechst High Intensity Objects (%),[2],6%
same,Population Membrane Permeable-Phenotype (%),[2],6%
same,Population Mitochondria Different-Phenotype (%),[2],8%
same,Population Mitotic Cells (%),[2],67%
same,Population Normal (%),[2],93%
same,Population Pyknosed Nuclei (%),[2],19%
same,Population Tubulin-Different-Phenotype (%),[2],34%
same,Total Cell Count,[2],154
same,Population Apoptotic (%),[3],40%
same,Population Fragmented Nuclei (%),[3],7%
same,Population Healthy Nuclei (%),[3],80%
same,Population Hoechst High Intensity Objects (%),[3],4%
same,Population Membrane Permeable-Phenotype (%),[3],1%
same,Population Mitochondria Different-Phenotype (%),[3],5%
same,Population Mitotic Cells (%),[3],60%
same,Population Normal (%),[3],95%
same,Population Pyknosed Nuclei (%),[3],11%
same,Population Tubulin-Different-Phenotype (%),[3],23%
same,Total Cell Count,[3],132
same,Population Apoptotic (%),[4],37%
same,Population Fragmented Nuclei (%),[4],24%
same,Population Healthy Nuclei (%),[4],51%
same,Population Membrane Permeable-Phenotype (%),[4],3%
same,Population Mitochondria Different-Phenotype (%),[4],3%
same,Population Mitotic Cells (%),[4],62%
same,Population Pyknosed Nuclei (%),[4],24%
same,Population Tubulin-Different-Phenotype (%),[4],51%
same,Total Cell Count,[4],156
same,Population Apoptotic (%),[5],33%
same,Population Fragmented Nuclei (%),[5],10%
same,Population Healthy Nuclei (%),[5],86%
same,Population Hoechst High Intensity Objects (%),[5],3%
same,Population Membrane Permeable-Phenotype (%),[5],0%
same,Population Mitochondria Different-Phenotype (%),[5],2%
same,Population Mitotic Cells (%),[5],66%
same,Population Normal (%),[5],96%
same,Population Pyknosed Nuclei (%),[5],4%
same,Population Tubulin-Different-Phenotype (%),[5],17%
same,Total Cell Count,[5],156
same,Population Apoptotic (%),[6],32%
same,Population Fragmented Nuclei (%),[6],23%
same,Population Healthy Nuclei (%),[6],58%
same,Population Hoechst High Intensity Objects (%),[6],6%
same,Population Membrane Permeable-Phenotype (%),[6],9%
same,Population Mitochondria Different-Phenotype (%),[6],11%
same,Population Mitotic Cells (%),[6],68%
same,Population Normal (%),[6],93%
same,Population Pyknosed Nuclei (%),[6],18%
same,Population Tubulin-Different-Phenotype (%),[6],39%
same,Total Cell Count,[6],147
same,Population Apoptotic (%),[7],50%
same,Population Fragmented Nuclei (%),[7],8%
same,Population Healthy Nuclei (%),[7],77%
same,Population Hoechst High Intensity Objects (%),[7],2%
same,Population Membrane Permeable-Phenotype (%),[7],1%
same,Population Mitochondria Different-Phenotype (%),[7],1%
same,Population Mitotic Cells (%),[7],50%
same,Population Normal (%),[7],97%
same,Population Pyknosed Nuclei (%),[7],13%
same,Population Tubulin-Different-Phenotype (%),[7],20%
same,Total Cell Count,[7],138
same,Population Apoptotic (%),[8],40%
same,Population Fragmented Nuclei (%),[8],34%
same,Population Healthy Nuclei (%),[8],52%
same,Population Hoechst High Intensity Objects (%),[8],5%
same,Population Membrane Permeable-Phenotype (%),[8],3%
same,Population Mitochondria Different-Phenotype (%),[8],5%
same,Population Mitotic Cells (%),[8],59%
same,Population Normal (%),[8],94%
same,Population Tubulin-Different-Phenotype (%),[8],39%
same,Total Cell Count,[8],170
same,Population Apoptotic (%),[9],25%
same,Population Fragmented Nuclei (%),[9],12%
same,Population Healthy Nuclei (%),[9],79%
same,Population Hoechst High Intensity Objects (%),[9],4%
same,Population Membrane Permeable-Phenotype (%),[9],0%
same,Population Mitochondria Different-Phenotype (%),[9],2%
same,Population Mitotic Cells (%),[9],75%
same,Population Normal (%),[9],95%
same,Population Pyknosed Nuclei (%),[9],8%
same,Population Tubulin-Different-Phenotype (%),[9],23%
same,Total Cell Count,[9],155
same,Population Apoptotic (%),[10],38%
same,Population Fragmented Nuclei (%),[10],23%
same,Population Healthy Nuclei (%),[10],58%
same,Population Hoechst High Intensity Objects (%),[10],3%
same,Population Membrane Permeable-Phenotype (%),[10],9%
same,Population Mitochondria Different-Phenotype (%),[10],8%
same,Population Mitotic Cells (%),[10],61%
same,Population Normal (%),[10],96%
same,Population Pyknosed Nuclei (%),[10],17%
same,Population Tubulin-Different-Phenotype (%),[10],44%
same,Total Cell Count,[10],152
same,Population Apoptotic (%),[11],50%
same,Population Fragmented Nuclei (%),[11],19%
same,Population Healthy Nuclei (%),[11],72%
same,Population Hoechst High Intensity Objects (%),[11],5%
same,Population Membrane Permeable-Phenotype (%),[11],2%
same,Population Mitochondria Different-Phenotype (%),[11],5%
same,Population Mitotic Cells (%),[11],50%
same,Population Normal (%),[11],94%
same,Population Pyknosed Nuclei (%),[11],7%
same,Population Tubulin-Different-Phenotype (%),[11],29%
same,Total Cell Count,[11],136
same,Population Apoptotic (%),[12],60%
same,Population Fragmented Nuclei (%),[12],32%
same,Population Healthy Nuclei (%),[12],60%
same,Population Hoechst High Intensity Objects (%),[12],3%
same,Population Membrane Permeable-Phenotype (%),[12],3%
same,Population Mitochondria Different-Phenotype (%),[12],1%
same,Population Mitotic Cells (%),[12],40%
same,Population Normal (%),[12],96%
same,Population Pyknosed Nuclei (%),[12],6%
same,Population Tubulin-Different-Phenotype (%),[12],28%
same,Total Cell Count,[12],156
